The values that follow come from ChEMBL document CHEMBL3992517 (J Med Chem, 2017).

Active and inactive are the calls of the source. The calls are words filed in the database; no cut-off is given here. Some results are limits rather than exact numbers.

The IC50 is the concentration that inhibits the measured activity by half. A lower IC50 goes with higher potency. In general, GI50 refers to the concentration that inhibits growth by half.

For data set [1], the system named is K562. The data set is described as follows: Antiproliferative activity against human K562 cells after 48 hrs by Alamar blue dye based neubauer hemocytometer method. The settings on record: K562, 48 h. It is filed as functional, cell-based. In a few lines:
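K562 human chronic myelogenous leukemia cells, mycoplasma-negative, grown at 37 °C in 5% CO2 in RPMI 1640 with 10% FBS, penicillin/streptomycin and L-glutamine. Cells were exposed to compound for 48 h and then counted on a Neubauer hemocytometer. IC50 is the concentration giving 50% growth inhibition, taken as the mean of at least three independent determinations (SD < 10%).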
(In general: Alamar Blue is a resazurin reagent that responds to reducing activity.)

A short description of data set [2]: (§1) Inhibition of porcine tubulin polymerization after 45 mins by turbidometric method. Also on record: species or system Sus scrofa.
The subject of data set [3] is JIMT-1. The data set is described as follows: Antiproliferative activity against human JIMT1 cells after 72 hrs by SRB assay. It is filed as functional. The settings on record: JIMT-1, 72 h. In a few lines:
(§2)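 Cell panel screen (93 tumour lines listed in text; 94 in the table), run to the DTP NCI sulforhodamine B protocol. Concentrations from 0.0001 to 10 µM. GI50 is the molar concentration giving 50% growth inhibition relative to the initial seeding number, taken from log-transformed data. zScore is reported per cell line.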
(In SRB staining, fixed cells bind dye roughly in proportion to their protein.)

The subject of data set [4] is RD. The data set is described as follows: Antiproliferative activity against human RD cells after 72 hrs by SRB assay. It is filed as functional. The method in brief:
as §2

Data set [5] has as its system JAR. Briefly: Antiproliferative activity against human JAR cells after 72 hrs by SRB assay. It is filed as functional. In a few lines: as §2
The test system of data set [6] is Caco-2. Briefly: Antiproliferative activity against human Caco2 cells after 72 hrs by SRB assay. It is filed as functional. The settings on record: Caco-2, 72 h. In a few lines:
as §2

Data set [7] relates to PBMC. The data set is described as follows: Cytotoxicity against human PBMC after 72 hrs by SRB assay. The class given is cell-based. In a few lines:
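Resting, non-proliferating peripheral blood mononuclear cells were included in the panel and quantified by sulforhodamine B staining.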

For data set [8], the system named is Panc1005. Briefly: Antiproliferative activity against human Panc 10.05 cells after 72 hrs by SRB assay. The class given is functional. The settings on record: Panc1005, 72 h. The method in brief: as §2
Data set [9] has as its system K562. The data set is described as follows: Cell cycle arrest in human K562 cells assessed as accumulation at G2/M phase up to 30 nM after 24 hrs by propidium iodide staining-based flow cytometry.
Data set [10] deals with MG-63. Briefly: Antiproliferative activity against human MG63 cells after 72 hrs by SRB assay. It is filed as functional. The settings on record: MG-63, 72 h. In a few lines:
as §2

For data set [11], the system named is HT-29. The data set is described as follows: Antiproliferative activity against human HT-29 cells after 72 hrs by SRB assay. The class given is functional. The settings on record: HT-29, 72 h. In a few lines:
as §2

The nature of data set [12]: Antiproliferative activity against human CLS439 cells after 72 hrs by SRB assay. The settings on record: CLS439, 72 h. The class given is functional. The method in brief:
as §2

Data set [13] deals with COLO-678. Briefly: Antiproliferative activity against human COLO-678 cells after 72 hrs by SRB assay. It is filed as functional. The settings on record: COLO-678, 72 h. In a few lines: as §2
For data set [14], the system named is SK-BR-3. Briefly: Antiproliferative activity against human SK-BR-3 cells after 72 hrs by SRB assay. The class given is functional. The settings on record: SK-BR-3, 72 h. The method in brief: as §2
The subject of data set [15] is SK-LMS-1. The data set is described as follows: Antiproliferative activity against human SKLMS1 cells after 72 hrs by SRB assay. It is filed as functional. The settings on record: SK-LMS-1, 72 h. The method in brief:
as §2

Data set [16] deals with SK-N-AS. The data set is described as follows: Antiproliferative activity against human SK-N-AS cells after 72 hrs by SRB assay. It is filed as functional. In a few lines: as §2
The subject of data set [17] is PANC-1. Briefly: Antiproliferative activity against human PANC1 cells after 72 hrs by SRB assay. It is filed as functional. Conditions: PANC-1, 72 h. The method in brief:
as §2

The subject of data set [18] is NCI-H82. Briefly: Antiproliferative activity against human NCI-H82 cells after 72 hrs by SRB assay. The class given is functional. The settings on record: NCI-H82, 72 h. The method in brief: as §2
Data set [19] is filed under the species Sus scrofa. The data set is described as §1.
Data set [20] has as its system NCI-H292. The data set is described as follows: Antiproliferative activity against human NCI-H292 cells after 72 hrs by SRB assay. It is filed as functional. Conditions: NCI-H292, 72 h. The method in brief: as §2
Data set [21] has as its system IMR-90. Briefly: Antiproliferative activity against human IMR90 cells after 72 hrs by SRB assay. It is filed as functional. Conditions: IMR-90, 72 h. In a few lines:
as §2

The target in data set [22] is Tubulin beta-5 chain (Homo sapiens) (UniProt P07437). Briefly: Competitive binding affinity to beta-tubulin in human K562 cells assessed as disappearance of EBI-protein adducts at 20 to 40 uM preincubated for 2 hrs followed by EBI addition measured after 1.5 hrs by Western blot analysis. It is filed as cell-based. In general terms: A western blot detects proteins with antibodies after separation by electrophoresis.
Sequence of Tubulin beta-5 chain (Homo sapiens) (P07437 whole entry): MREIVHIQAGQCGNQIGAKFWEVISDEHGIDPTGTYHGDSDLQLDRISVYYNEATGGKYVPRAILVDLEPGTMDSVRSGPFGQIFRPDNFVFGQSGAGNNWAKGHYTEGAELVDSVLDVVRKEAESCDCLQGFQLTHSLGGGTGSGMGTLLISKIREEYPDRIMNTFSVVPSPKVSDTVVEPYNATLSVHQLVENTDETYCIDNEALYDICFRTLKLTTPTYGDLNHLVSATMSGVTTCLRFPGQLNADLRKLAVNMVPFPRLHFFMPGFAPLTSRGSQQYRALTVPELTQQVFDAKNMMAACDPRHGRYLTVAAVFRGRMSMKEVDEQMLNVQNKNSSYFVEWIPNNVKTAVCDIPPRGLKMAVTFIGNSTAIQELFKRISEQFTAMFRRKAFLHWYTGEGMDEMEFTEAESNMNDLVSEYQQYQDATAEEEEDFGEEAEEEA

Take `COc1ccccc1N1CCN(C(=O)N2c3ccccc3C=Cc3ccccc32)CC1`: the 50% inhibitory concentration (IC50) was 450 nM in data set [1] and 2830 nM in data set [2].

`COc1ccc(N2CCN(C(=O)N3c4ccccc4Sc4ccccc43)CC2)cc1` registered an IC50 in data set [1] of 3700 nM.

Turning to `COc1cccc(N2CCN(C(=O)N3c4ccccc4Sc4ccccc43)CC2)c1`, the values for the 50% inhibitory concentration (IC50) in [1] and in data set [2] were 20 nM and 550 nM, respectively.

Consider `O=C(N1CCN(c2ccccc2)CC1)N1c2ccccc2Oc2ccccc21`, for which the concentration for half-maximal inhibition (IC50) in data set [1] is 30 nM; in [2], 1380 nM.

`N#Cc1ccc(N2CCN(C(=O)N3c4ccccc4Oc4ccccc43)CC2)cc1`: the 50% inhibitory concentration (IC50) in data set [1] is > 20000 nM; in data set [2], > 10000 nM.

On to `COc1cccc(N2CCN(C(=O)N3c4ccccc4C=Cc4ccccc43)CC2)c1`, for which the IC50 in data set [1] stood at 940 nM; in data set [2] it was 3560 nM.

Regarding `O=C(N1CCN(c2ccccc2)CC1)N1c2ccccc2Sc2ccccc21`, the 50% inhibitory concentration (IC50) in data set [1] worked out at 130 nM; in data set [2], 810 nM.

For the molecule `COc1ccccc1N1CCN(CC(=O)N2c3ccccc3Oc3ccccc32)CC1`, the IC50 in data set [1] was 9000 nM; in [2], > 10000 nM.

As to `COc1cccc(N2CCN(C(=O)N3c4ccccc4Oc4cc(C#N)ccc43)CC2)c1`, the GI50 in data set [3] came to 5.9 nM; in data set [4] it was 1.7 nM; in data set [5], 1.7 nM; in data set [6], 7.9 nM; in [8] it was 1.7 nM; in data set [10], 1.5 nM. The GI50 in [11] came to 6.4 nM; in [12], 7.8 nM; in data set [13], 7.5 nM; in [14], 1.5 nM; in [15], 5.9 nM; in [16], 1.4 nM. In addition, the 50% growth inhibitory concentration (GI50) in [17] was 6.5 nM; in data set [18], 1.6 nM; in data set [20], 6.7 nM; in data set [21], 1.6 nM. Besides, the 50% inhibitory concentration (IC50) in [1] was found to be 7 nM; in data set [2], 360 nM. Moreover, the Activity entry in [7] is reported as “Non-Toxic”. In addition, in data set [9], the result was Active. For the same molecule, the inhibition entry in data set [19] is “Dose-dependent effect”.

For `O=C(N1CCN(c2ccc([N+](=O)[O-])cc2)CC1)N1c2ccccc2Oc2ccccc21`, the figures for the IC50 in data set [1] and in data set [2] were > 70000 nM and > 10000 nM, respectively.

For `COc1cccc(CNC(=O)N2c3ccccc3Oc3ccccc32)c1`, the values for the IC50 in data set [1] and in [2] were 6000 nM and 8530 nM, respectively.

As to `COc1cccc(N2CCN(C(=O)N3c4cc(Cl)ccc4Oc4ccc(Cl)cc43)CC2)c1`, the IC50 in [1] amounted to 180 nM; in data set [2], 900 nM.

As for `COc1ccc(NC(=O)N2c3ccccc3Oc3ccccc32)cc1`, the half-inhibitory concentration (IC50) in [1] is > 80000 nM; in data set [2] it was > 10000 nM.

In the case of `COc1ccc(N2CCN(C(=O)N3c4ccccc4Oc4cc(C#N)ccc43)CC2)cc1`, the IC50 came to 3700 nM in data set [1] and 3380 nM in data set [2].

On to `COc1cccc(N2CCN(C(=O)N3c4ccccc4Oc4ccc(Cl)cc43)CC2)c1`, for which the IC50 in [1] amounted to 30 nM; in data set [2] it was 800 nM.

On to `O=C(N1CCN(c2ccc(C(F)(F)F)cc2)CC1)N1c2ccccc2Oc2ccccc21`, for which the IC50 in data set [1] was > 60000 nM; in [2], > 10000 nM.

In data set [1], `Cc1ccc(N2CCN(C(=O)N3c4ccccc4Oc4ccccc43)CC2)cc1` returned an IC50 of 1390 nM.

Turning to `O=C(N1CCN(c2ccc(Cl)cc2)CC1)N1c2ccccc2Oc2ccccc21`, the results for the IC50 in [1] and in data set [2] were 630 nM and 830 nM, respectively.

With `COc1cccc(N2CCN(C(=O)Nc3ccccc3Oc3ccccc3)CC2)c1`, the IC50 in [1] and in data set [2] was > 10000 nM each time.

Regarding `COc1ccc(N2CCN(C(=O)N3c4ccccc4Sc4ccc(Cl)cc43)CC2)cc1`, the IC50 in data set [1] is 1900 nM; in data set [2] it was > 10000 nM.

In the case of `COc1ccc(N2CCN(C(=O)Nc3ccccc3Oc3ccccc3)CC2)cc1`, the IC50 in [1] and in [2] was > 10000 nM each time.

Turning to `COc1cccc(N2CCN(CC(=O)N3c4ccccc4Oc4ccccc43)CC2)c1`, the 50% inhibitory concentration (IC50) in data set [1] is 5000 nM; in [2] it was > 10000 nM.

With `COc1ccc(N2CCN(C(=O)N3c4ccccc4Oc4ccccc43)CC2)cc1`, the IC50 in data set [1] was found to be 3130 nM; in [2], 14300 nM.

In the case of `COc1ccc(CNC(=O)N2c3ccccc3Oc3ccccc32)cc1`, the 50% inhibitory concentration (IC50) in [1] turned out to be 19000 nM; in data set [2] it was 9000 nM.

`COc1ccccc1N1CCN(C(=O)N2c3ccccc3Sc3ccccc32)CC1`: the IC50 was found to be 20 nM in data set [1] and 600 nM in [2]. Besides, in data set [22], the result was Active.

Consider `COc1ccccc1N1CCN(C(=O)N2c3ccccc3Sc3ccc(Cl)cc32)CC1`, for which the half-inhibitory concentration (IC50) is 90 nM in [1] and 510 nM in data set [2].

With `COc1ccccc1N1CCN(C(=O)N2c3ccccc3Oc3cc(C#N)ccc32)CC1`, the 50% inhibitory concentration (IC50) in data set [1] amounted to 30 nM; in data set [2], 320 nM.

Turning to `COc1cccc(N2CCN(C(=O)N3c4ccccc4Oc4ccccc43)CC2)c1`, the 50% inhibitory concentration (IC50) in data set [1] worked out at 20 nM; in data set [2] it was 690 nM.

In data set [1], `c1ccc2c(c1)Nc1ccccc1O2` [PHENOXAZINE] yielded a half-inhibitory concentration (IC50) of 16800 nM.

Regarding `COc1ccccc1N1CCN(C(=O)N2c3ccccc3CCc3ccccc32)CC1`, the IC50 worked out at 840 nM in data set [1] and 10700 nM in data set [2].

In the case of `COc1cccc(N2CCN(C(=O)N3c4ccccc4Sc4ccc(Cl)cc43)CC2)c1`, the IC50 in data set [1] came out at 30 nM; in data set [2] it was 920 nM.

Turning to `COc1ccccc1N1CCN(C(=O)Nc2ccccc2Oc2ccccc2)CC1`, the IC50 in [1] and in data set [2] was > 10000 nM throughout.

`CC[C@]1(O)C[C@H]2CN(CCc3c([nH]c4ccccc34)[C@@](C(=O)OC)(c3cc4c(cc3OC)N(C)[C@H]3[C@@](O)(C(=O)OC)[C@H](OC(C)=O)[C@]5(CC)C=CCN6CC[C@]43[C@@H]65)C2)C1` returned an IC50 in data set [1] of 1 nM.

Turning to `COc1ccccc1N1CCN(C(=O)N2c3ccccc3Oc3ccccc32)CC1`, the IC50 in [1] worked out at 20 nM; in data set [2], 640 nM.

For `COc1cccc(N2CCN(C(=O)N(c3ccccc3)c3ccccc3)CC2)c1`, the results for the IC50 in data set [1] and in [2] were 18000 nM and > 10000 nM, respectively.

With `N#Cc1ccc(N2CCN(C(=O)N3c4ccccc4Sc4ccccc43)CC2)cc1`, inhibition in [1] was half-maximal at 390 nM (IC50).

`COc1ccccc1N1CCN(C(=O)N2c3cc(Cl)ccc3Oc3ccc(Cl)cc32)CC1`: the half-inhibitory concentration (IC50) in [1] worked out at 130 nM; in [2] it was 1190 nM.

Take `COc1ccccc1N1CCN(C(=O)N2c3ccccc3Oc3ccc(Cl)cc32)CC1`: the 50% inhibitory concentration (IC50) was determined as 30 nM in data set [1] and 620 nM in data set [2].
